High-throughput results deposited in PubChem BioAssay by several laboratories.
An excerpt weighted towards active compounds, which were near 2.2% of everything screened.
Hck-Nef inh: inhibitors of human Hck kinase activated by Nef | Recombinant Hck-YEEI plus Nef, Z-Lyte FRET kinase assay | inhibition, % at 20 µM | 0.68% of 220,000 active | AID 463187 | P08631;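 active = Hck-Nef kinase inhibition above about 50%, limit read from the data; inactive = inhibition below that limit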
Runt-SMMHC FRET: inhibitors of human RUNX1 Runt domain binding to CBFb-SMMHC. Q01196+Q13951. Cerulean-Runt/Venus-CBFb-SMMHC FRET ratio 530/480, 1 h. inhibition, % at 20 µM. 0.74% of 220,000 active. AID 1434;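 active = mean inhibition across duplicate retests at 20 µM reaching about 50%, limit read from the data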;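 also: inhibitors lower the FRET ratio by blocking Runt binding to CBFb-SMMHC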
Target sequence (Q01196 whole entry, looked up, the tested form may be a part): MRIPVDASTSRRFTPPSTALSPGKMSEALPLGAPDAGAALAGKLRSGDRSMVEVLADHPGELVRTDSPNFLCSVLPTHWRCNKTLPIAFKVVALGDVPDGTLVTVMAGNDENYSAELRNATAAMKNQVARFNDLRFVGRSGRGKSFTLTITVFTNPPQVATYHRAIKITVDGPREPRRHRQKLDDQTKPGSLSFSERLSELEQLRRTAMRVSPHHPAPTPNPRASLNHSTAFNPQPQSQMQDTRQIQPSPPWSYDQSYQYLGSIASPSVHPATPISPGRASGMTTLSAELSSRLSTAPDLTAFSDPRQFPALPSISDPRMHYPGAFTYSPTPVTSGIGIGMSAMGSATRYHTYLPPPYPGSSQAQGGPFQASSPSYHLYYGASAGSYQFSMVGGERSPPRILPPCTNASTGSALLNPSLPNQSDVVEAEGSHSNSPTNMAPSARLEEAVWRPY
Target sequence (Q13951 whole entry, looked up, the tested form may be a part): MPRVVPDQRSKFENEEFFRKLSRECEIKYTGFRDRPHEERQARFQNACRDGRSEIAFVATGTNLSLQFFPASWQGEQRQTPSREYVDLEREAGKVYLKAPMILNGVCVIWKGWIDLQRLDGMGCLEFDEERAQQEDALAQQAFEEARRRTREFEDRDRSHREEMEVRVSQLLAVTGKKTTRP
eIF4E 4G PPI: inhibitors of eIF4E and eIF4G interaction in translation initiation; TR-FRET eIF4E-eIF4GI(517-606) binding, 2 h; inhibition, % at 21.7 µM; 0.37% of 220,000 active; P63073+Q04637;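 active = inhibition above about 30%, limit read from the data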
Runt-CBFb FRET: blocks binding of human RUNX1 Runt domain to CBFb. inhibition, % at 20 µM. Q01196+Q13951. Cerulean-Runt/Venus-CBFb FRET ratio 530/480, 1 h. 0.46% of 220,000 active. AID 1496;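 active = inhibition over about 50% at 20 µM in the single-dose screen, limit read from the data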
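Assay system: Cerulean-tagged RUNX1 Runt domain (FRET donor) fusion protein / Amount: 100 nM each of Venus-CBFb and Cerulean-Runt domain / Medium: Tris buffer pH 7.5 with salts and BSA / Also added: Venus-CBFb 100 nM / Schedule: 1 h complex formation plus 1 h compound treatment, room temperature / Signal: FRET fluorescence / Read-out: loss of energy transfer signal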
PERK inh: inhibitors of human PERK kinase; CHO PERK-DD fusion, SEAP luminescence translation reporter; inhibition, % at 5.6 µM; AID 1416; Q9NZJ5; 0.17% of 220,000 active;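 active = inhibition above the mean inhibition of all tested compounds plus 3 SD, set separately per screening campaign, cut at about 2.9% in these data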;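 also: PERK kinase domain activated by AP20187 dimerizer at 100 nM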
RanGTP-Impb inh: disruptors of Ran-importin-beta complex formation – biochemical, FRET, CFP-Ran, YFP-importin-beta, homogeneous, primary screen. inhibition, % (test concentration not listed). 1.1% of 300,000 active. cell-free CFP-Ran/YFP-importin-beta FRET ratio. AID 2216;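 active = more than half of the replicate wells show a fall in the fluorescence ratio signal beyond about 16%, limit read from the data, passing the limit was not always enough; inconclusive = exactly half of the replicate wells pass the set limit; inactive = fewer than half of replicates pass the limit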
Large screens that a line does not name were inactive; [ ] = another dose, or the depositor's remark.

O=C(CSc1n[nH]c(-c2cccs2)n1)N1CCN(S(=O)(=O)c2ccccc2)CC1	none
O=c1[nH]c(=O)c2ncc(-c3ccc(Cl)cc3)nc2[nH]1	Runt-SMMHC FRET 85, Runt-CBFb FRET 54
COC(=O)C1=C(N)Oc2cc(N(C)C)ccc2C1c1ccccc1OC (stereo not drawn)	RanGTP-Impb inh 24
CCOCCCNC(=O)c1cc2c(=O)n3cccc(C)c3nc2s1	none (no result: Hck-Nef inh, Runt-SMMHC FRET, eIF4E 4G PPI, Runt-CBFb FRET, PERK inh)
CC(C)c1c(C(=O)N/N=C/c2ccsc2)nnn1-c1nonc1N	none (no result: Hck-Nef inh, Runt-SMMHC FRET, eIF4E 4G PPI, Runt-CBFb FRET, PERK inh)
CCOC(=O)/C=C1\SCC(=O)N1CC(=O)NC(c1ccccc1)c1ccccc1	none
COn1c(SCc2cccc(Cl)c2)nc2ccccc2c1=O	none
Cc1ccc2[nH]c(=O)c(CN(CC3CCCO3)C(=O)c3ccncc3)cc2c1 (stereo not drawn)	none
N=c1oc2ccc3ccccc3c2cc1C(N)=S	Runt-SMMHC FRET 92, Runt-CBFb FRET 118, RanGTP-Impb inh 76
CCn1c(=NC(=O)c2ccc(S(=O)(=O)N(C)C)cc2)sc2cccc(OC)c21	none
COc1ccc(Cn2c(O)c(/C=N/NC(=O)c3cccnc3)c3ccccc3c2=O)cc1	Runt-SMMHC FRET 86
COc1ccc(C(=O)/C=C2\Sc3ccccc3N2C)cc1	Runt-SMMHC FRET 56
CCOCCCn1c(=NC(=O)c2cccs2)c(C#N)cc2c(=O)n3cccc(C)c3nc21	Runt-SMMHC FRET 81, Runt-CBFb FRET 76, RanGTP-Impb inh 121
O=c1cnnc(N/N=C/c2cccs2)[nH]1	PERK inh 4.0, RanGTP-Impb inh inconclusive
Oc1ccc(/C=N/Nc2nn3cnnc3c3ccccc23)cc1	eIF4E 4G PPI 98
Cc1c[nH]c(=O)c([N+](=O)[O-])c1	PERK inh 3.8
Cc1ccc(S(=O)(=O)N(C(=O)c2ccco2)c2cc3sc(=O)oc3c3ccccc23)cc1	none
CCc1ccc(CCC(=O)Nc2nc(CC(C)=O)ns2)o1	none
Cc1ccc(-n2c(-c3cccs3)nc3nc4ccccc4nc32)cc1	none
CCOC(=O)CC(=O)c1cc(OC)c(OC)c(OC)c1	none
O=C1c2ccccc2C(=O)N1CCc1csc(NNc2nc(CCN3C(=O)c4ccccc4C3=O)cs2)n1	Hck-Nef inh 69 (no result: Runt-CBFb FRET)
Cc1cc(/C=C2\SC(=S)N(C)C2=O)c(C)n1-c1ccc(O)cc1	RanGTP-Impb inh 37
C=CCn1c(N)c(C(=O)Nc2ccccc2)c2nc3ccccc3nc21	RanGTP-Impb inh 18 (no result: eIF4E 4G PPI)
C=CCOC(=O)c1cc(-c2ccc(/C=C3\C(=O)NC(=O)C(C#N)=C3C)o2)ccc1Cl	Hck-Nef inh 91, eIF4E 4G PPI 60[fluorescence artefact?] (no result: RanGTP-Impb inh)
O=C(Cc1ccc(S(=O)(=O)N2CCOCC2)s1)Nc1cc(C(F)(F)F)ccc1N1CCCC1	none (no result: Hck-Nef inh, Runt-SMMHC FRET, eIF4E 4G PPI, Runt-CBFb FRET, PERK inh)
CCc1ccc(/C=C2\Oc3c(ccc(O)c3CN3CCN(C)CC3)C2=O)cc1	Runt-SMMHC FRET 81.2, RanGTP-Impb inh inconclusive
Cc1cccc(N2CCN(C(=O)c3ccc4nc(-c5ccco5)c(-c5ccco5)nc4c3)CC2C)c1 (stereo not drawn)	RanGTP-Impb inh 35
COCCNC(=O)c1c(N)n(-c2ccccc2)c2nc3ccccc3nc12	Runt-CBFb FRET 88, RanGTP-Impb inh 90
Cc1nn2c(-c3ccc(Cl)cc3)ccnc2c1-c1ccccc1	none (no result: RanGTP-Impb inh)
CC(C)(C)c1cnnn1-c1ccc(/C=N/Nc2ccc([N+](=O)[O-])cc2)cc1	RanGTP-Impb inh 34
CC(C(=O)Nc1ccccc1-c1ccccc1)N1CCN(C(=O)c2ccccc2)CC1 (stereo not drawn)	none
COc1ccc(O)c(/C=C(\C#N)C(=O)Nc2cccnc2)c1	eIF4E 4G PPI 37
COc1ccc(C(=O)NCCCn2ccnc2)cc1	none
O=C(C1CCN(Cc2ccccc2O)CC1)N1CCN(Cc2ccc3c(c2)OCO3)CC1	none (no result: Hck-Nef inh, Runt-SMMHC FRET, eIF4E 4G PPI, Runt-CBFb FRET, PERK inh)
COc1cccc2c1NC(C(=O)O)C1CC=CC21 (stereo not drawn)	eIF4E 4G PPI 48[fluorescence artefact?] (no result: Runt-SMMHC FRET)
CN1CC=C2C(C#N)=C(N)C(C#N)(C#N)C(CCc3ccccc3)C2C1 (stereo not drawn)	Runt-SMMHC FRET 78.7, Runt-CBFb FRET 103.2
CCOC(=O)c1[nH]c(C)c(C(=O)OCC(=O)N2CCCCC2C)c1C (stereo not drawn)	none
N#C/C(=C/c1ccc(F)cc1)c1nnc(NC(=O)c2ccccc2)s1	Runt-SMMHC FRET 81.1
Cc1cc(/C=C2\SC(=S)N(C)C2=O)c(C)n1-c1ccccc1O	RanGTP-Impb inh 44 (no result: Hck-Nef inh, Runt-SMMHC FRET, eIF4E 4G PPI, Runt-CBFb FRET, PERK inh)
